From ChEMBL document CHEMBL1138132, “Cyclic urea derivatives as potent NK1 selective antagonists. Part II: Effects of fluoro and benzylic methyl substitutions” (Bioorg Med Chem Lett, 2006)
≈ marks a conversion by molar mass, not a printed value.

Columns and labels:
[1] = tested on: Meriones unguiculatus; assay: Inhibition of Mongolian gerbil foot-tapping at 4 hr time point at 1 mg/kg, po; type: functional
Summary of the method: (§1)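 Female Mongolian gerbils dosed orally at 1 mg/kg in 0.4% methylcellulose in distilled water at set pretreatment times (2, 4 or 6 h) before icv injection of NK1 agonist GR73632 (3 pmol in 5 µl) under anesthesia. After recovery, animals were placed in clear boxes and duration of hind-foot tapping was timed over 5 min; expressed as % inhibition.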

[2] = target: T1, Substance-P receptor (Homo sapiens, UniProt P25103); assay: Displacement of [3H]-Sar-Met Substance P from recombinant human NK1 receptor in CHO cells; type: cell-based
Summary of the method: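 Membranes from CHO cells expressing recombinant human NK1 receptor; [3H]-Sar-Met Substance P radioligand at concentrations near its experimentally derived Kd. Ki calculated by Cheng–Prusoff equation; values are the average of two or three independent determinations.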

[3] = tested on: Meriones unguiculatus; assay: Inhibition of Mongolian gerbil foot-tapping at 2 h time point at 1 mg/kg, po; type: functional; summary of the method: as §1
[4] = tested on: Meriones unguiculatus; assay: Inhibition of Mongolian gerbil foot-tapping at 6 hr time point at 1 mg/kg, po; type: functional; summary of the method: as §1
[5] = Ratio of drug level in brain against plasma in rat; type: ADME, organism-based
[6] = Ratio of drug level in brain against plasma in Mongolian gerbil; type: ADME, organism-based, Meriones unguiculatus
[7] = Oral bioavailability in rat; type: ADME, organism-based; conditions: in vivo
[8] = Solubility in pH 7.4 buffer; type: physicochemical
[9] = target: T1, Substance-P receptor; conditions: CHO, 3 uM

T1 sequence (P25103 whole entry): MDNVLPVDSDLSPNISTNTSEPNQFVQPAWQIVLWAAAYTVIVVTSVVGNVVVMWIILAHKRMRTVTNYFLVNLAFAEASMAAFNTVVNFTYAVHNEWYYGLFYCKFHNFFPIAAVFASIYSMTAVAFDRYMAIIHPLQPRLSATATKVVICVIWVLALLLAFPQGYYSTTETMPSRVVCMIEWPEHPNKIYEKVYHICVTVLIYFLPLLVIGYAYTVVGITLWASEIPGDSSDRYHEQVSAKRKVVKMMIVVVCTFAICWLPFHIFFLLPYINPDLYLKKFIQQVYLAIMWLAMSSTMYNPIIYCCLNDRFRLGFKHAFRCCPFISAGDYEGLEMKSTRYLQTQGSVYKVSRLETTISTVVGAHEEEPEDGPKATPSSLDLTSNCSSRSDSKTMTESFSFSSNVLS

SMILES | Ki [2] [nM] | inhibition in vivo at 1 mg/kg [1] [%] | inhibition in vivo at 1 mg/kg [3] [%] | inhibition in vivo at 1 mg/kg [4] [%] | also measured
O=C1NCC(COCc2cc(C(F)(F)F)cc(C(F)(F)F)c2)(c2ccc(F)cc2)N1 (stereo not drawn) | 4.5 |  |  |  | 
O=C1NC[C@@](COCc2cc(C(F)(F)F)cc(C(F)(F)F)c2)(c2ccccc2)N1 | 6 | 12 | 54 |  | Kp [5]: 4; Kp [6]: 18
C[C@H](OC[C@@]1(c2ccccc2)CNC(=O)N1)c1cc(C(F)(F)F)cc(C(F)(F)F)c1 | 93 |  |  |  | 
O=C1NC(COCc2cc(C(F)(F)F)cc(C(F)(F)F)c2)(c2ccc(F)cc2)CN1CCN1CCCC1 (stereo not drawn) |  | 0 | 2 | 0 | 
O=C1NC[C@](COCc2cc(C(F)(F)F)cc(C(F)(F)F)c2)(c2ccc(F)cc2)N1 | 89 |  |  |  | 
C[C@@H](OC[C@]1(c2ccccc2)CNC(=O)N1)c1cc(C(F)(F)F)cc(C(F)(F)F)c1 | 41 |  |  |  | 
O=C1NC(COCc2cc(C(F)(F)F)cc(C(F)(F)F)c2)(c2ccc(F)cc2)CN1C1CCOCC1 (stereo not drawn) | 6.3 | 0 | 22 |  | 
C[C@H](OC[C@]1(c2ccccc2)CNC(=O)N1)c1cc(C(F)(F)F)cc(C(F)(F)F)c1 |  |  |  |  | inhibition [9]: 22%

More lines, main results first:

Ki [2] [nM] | SMILES | inhibition in vivo at 1 mg/kg [1] [%] | inhibition in vivo at 1 mg/kg [3] [%] | inhibition in vivo at 1 mg/kg [4] [%] | also measured
1.7 | CCN1C[C@@](CO[C@H](C)c2cc(C(F)(F)F)cc(C(F)(F)F)c2)(c2ccccc2)NC1=O | 46 | 45 |  | 
0.5 | C[C@@H](OC[C@@]1(c2ccccc2)CN(C)C(=O)N1)c1cc(C(F)(F)F)cc(C(F)(F)F)c1 | 62 | 86 | 31 | 
0.4 | C[C@@H](OC[C@@]1(c2ccc(F)cc2)CN(CC(N)=O)C(=O)N1)c1cc(C(F)(F)F)cc(C(F)(F)F)c1 | 20 | 14 |  | 
0.6 | C[C@@H](OC[C@@]1(c2ccccc2)CNC(=O)N1)c1cc(C(F)(F)F)cc(C(F)(F)F)c1 | 57 | 35 | 48 | Kp [5]: 4.4; Kp [6]: 10; bioavailability [7]: 100%
0.8 | CCN1C[C@@](CO[C@H](C)c2cc(C(F)(F)F)cc(C(F)(F)F)c2)(c2ccc(F)cc2)NC1=O | 0 | 9 |  | 
3.6 | C[C@@H](OC[C@@]1(c2ccc(F)cc2)CN(C)C(=O)N1)c1cc(C(F)(F)F)cc(C(F)(F)F)c1 | 57 | 65 | 63 | solubility [8]: 3 µM (≈ 1.39 µg/mL)
2.7 | O=C1NC[C@@](COCc2cc(C(F)(F)F)cc(C(F)(F)F)c2)(c2ccc(F)cc2)N1 | 55 | 22 | 51 | Kp [6]: 16; bioavailability [7]: 93%
3.1 | CC(C)N1C[C@@](CO[C@H](C)c2cc(C(F)(F)F)cc(C(F)(F)F)c2)(c2ccccc2)NC1=O |  |  |  | 
0.4 | CN1CCC(N2CC(COCc3cc(C(F)(F)F)cc(C(F)(F)F)c3)(c3ccc(F)cc3)NC2=O)CC1 (stereo not drawn) | 0 | 3 |  | 
1.5 | C[C@@H](OC[C@@]1(c2ccc(F)cc2)CNC(=O)N1)c1cc(C(F)(F)F)cc(C(F)(F)F)c1 | 44 | 40 | 41 | 
0.9 | O=C1NC(COCc2cc(C(F)(F)F)cc(C(F)(F)F)c2)(c2ccc(F)cc2)CN1C1CCNCC1 (stereo not drawn) | 0 | 0 |  | 
